Measured values as given in ChEMBL document CHEMBL1155063 (Bioorg Med Chem, 2008).

How the values were obtained:
TK-10 = test: Cytotoxicity against human TK10 cells at 10 uM after 48 hrs by MTT assay; type: functional; settings: TK-10, 48 h, values are per cent of control
In short: (§1)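 Single-dose screen in the NCI 60-cell-line panel, run according to the Developmental Therapeutics Program protocol (one-dose mean graph). The result is the growth percentage of treated cells relative to untreated control cells.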

UO-31 = test: Cytotoxicity against human UO31 cells at 10 uM after 48 hrs by MTT assay; type: functional; settings: UO-31, 48 h, values are per cent of control; in short: as §1
M14 = test: Cytotoxicity against human M14 cells at 10 uM after 48 hrs by MTT assay; type: functional; settings: M14, 48 h, values are per cent of control
In short: (§2)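 Single-dose screen on the NCI 60-cell-line panel, run to the Developmental Therapeutics Program protocol (one-dose mean graph). Each value is the growth percentage of treated cells against untreated control cells.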

Malme-3M = test: Cytotoxicity against human MALME3M cells at 10 uM after 48 hrs by MTT assay; type: functional; settings: values are per cent of control; in short: as §2
SK-MEL-5 = test: Cytotoxicity against human SK-MEL-5 cells at 10 uM after 48 hrs by MTT assay; type: functional; settings: SK-MEL-5, 48 h, values are per cent of control; in short: as §2
UACC-257 = test: Cytotoxicity against human UACC257 cells at 10 uM after 48 hrs by MTT assay; type: functional; settings: UACC-257, 48 h, values are per cent of control; in short: as §1
UACC-62 = test: Cytotoxicity against human UACC62 cells at 10 uM after 48 hrs by MTT assay; type: functional; settings: UACC-62, 48 h, values are per cent of control; in short: as §1
SF-539 = test: Cytotoxicity against human SF539 cells at 10 uM after 48 hrs by MTT assay; type: functional; settings: SF-539, 48 h, values are per cent of control; in short: as §2
SNB-19 = test: Cytotoxicity against human SNB19 cells at 10 uM after 48 hrs by MTT assay; type: functional; settings: SNB-19, 48 h, values are per cent of control; in short: as §2
[1] = Cytotoxicity against human H1299 cells at 100 uM after 48 hrs by MTT assay realtive to control; type: functional; settings: NCI-H1299, 48 h
In short: (§3)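 H1299 non-small-cell lung cells were kept in RPMI 1640 with 10% FBS and penicillin/streptomycin at 37 °C under 5% CO2. About 2 × 10^3 cells per well were pre-incubated for 24 h. Compound was added from freshly made DMSO solution diluted in complete medium and left for 48 h. MTT was then added for 4 h at 37 °C, followed by 20% SDS/50% DMF lysis buffer for 16 h at 37 °C, and absorbance read at 550 nm.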

[2] = Cytotoxicity against human H1299 cells at 10 uM after 48 hrs by MTT assay realtive to control; type: functional; settings: NCI-H1299, 48 h; in short: as §3
[3] = Cytotoxicity against human TERT immortalized BJ1 cells at 100 uM after 48 hrs by MTT assay relative to control; type: cell-based, BJ
In short: (§4)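 hTERT-immortalized BJ1 fibroblasts were grown in DMEM with 10% FCS, 1 mM pyruvate and 4 mM […]. Cells (about 2 × 10^3 per well) were seeded and held 24 h at 37 °C. Compounds were freshly dissolved in DMSO, diluted into medium and left on the cells 48 h. MTT was added for 4 h, then SDS/DMF lysis buffer for 16 h. Absorbance was read at 550 nm and expressed relative to untreated cells (100%).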

[4] = Cytotoxicity against human TERT immortalized BJ1 cells at 10 uM after 48 hrs by MTT assay relative to control; type: cell-based, BJ; in short: as §4
EKVX = test: Cytotoxicity against human EKVX cells at 10 uM after 48 hrs by MTT assay; type: functional; in short: as §2
HOP-62 = test: Cytotoxicity against human HOP62 cells at 10 uM after 48 hrs by MTT assay; type: functional; settings: HOP-62, 48 h; in short: as §2
HOP-92 = test: Cytotoxicity against human HOP92 cells at 10 uM after 48 hrs by MTT assay; type: functional; settings: HOP-92, 48 h; in short: as §2
NCI-H226 = test: Cytotoxicity against human NCI-H226 cells at 10 uM after 48 hrs by MTT assay; type: functional; settings: NCI-H226, 48 h; in short: as §2
NCI-H23 = test: Cytotoxicity against human NCI-H23 cells at 10 uM after 48 hrs by MTT assay; type: functional; settings: NCI-H23, 48 h; in short: as §2
COLO 205 = test: Cytotoxicity against human COLO205 cells at 10 uM after 48 hrs by MTT assay; type: functional; settings: COLO 205, 48 h, values are per cent of control; in short: as §2
KM12 = test: Cytotoxicity against human KM12 cells at 10 uM after 48 hrs by MTT assay; type: functional; settings: KM12, 48 h; in short: as §2
Hs-578T = test: Cytotoxicity against human HS578T cells at 10 uM after 48 hrs by MTT assay; type: functional; settings: values are per cent of control; in short: as §2
MCF7 = test: Cytotoxicity against human MCF7 cells at 10 uM after 48 hrs by MTT assay; type: functional; settings: MCF7, 48 h, values are per cent of control; in short: as §2
MDA-MB-435 = test: Cytotoxicity against human MDA-MB-435 cells at 10 uM after 48 hrs by MTT assay; type: functional; settings: MDA-MB-435, 48 h; in short: as §2
T47D = test: Cytotoxicity against human T47D cells at 10 uM after 48 hrs by MTT assay; type: functional; in short: as §1
OVCAR-8 = test: Cytotoxicity against human OVCAR8 cells at 10 uM after 48 hrs by MTT assay; type: functional; settings: OVCAR-8, 48 h; in short: as §2
K562 = test: Cytotoxicity against human K562 cells at 10 uM after 48 hrs by MTT assay; type: functional; settings: K562, 48 h; in short: as §2
RPMI-8226 = test: Cytotoxicity against human RPMI-8226 cells at 10 uM after 48 hrs by MTT assay; type: functional; settings: RPMI-8226, 48 h; in short: as §2
786-0 = test: Cytotoxicity against human 786-0 cells at 10 uM after 48 hrs by MTT assay; type: functional; settings: 786-0, 48 h; in short: as §2
A498 = test: Cytotoxicity against human A498 cells at 10 uM after 48 hrs by MTT assay; type: functional; settings: A498, 48 h; in short: as §2
ACHN = test: Cytotoxicity against human ACHN cells at 10 uM after 48 hrs by MTT assay; type: functional; in short: as §2
HCC 2998 = test: Growth percent of human HCC2998 cells at 10 uM after 48 hrs by MTT assay; settings: HCC 2998, 48 h
NCI-H460 = test: Growth percent of human NCI-H460 cells at 10 uM after 48 hrs by MTT assay; settings: NCI-H460, 48 h
[5] = Cell viability of human H1299 cells at 1 uM after 48 hrs by MTT assay relative to control; settings: NCI-H1299, 48 h
[6] = biological target: T1, Telomerase reverse transcriptase (Homo sapiens, UniProt O14746); test: Effect on human TERT expressed in H1299 cells at 1 uM after 24 hrs by SEAP assay relative to control
T1 sequence (O14746 whole entry): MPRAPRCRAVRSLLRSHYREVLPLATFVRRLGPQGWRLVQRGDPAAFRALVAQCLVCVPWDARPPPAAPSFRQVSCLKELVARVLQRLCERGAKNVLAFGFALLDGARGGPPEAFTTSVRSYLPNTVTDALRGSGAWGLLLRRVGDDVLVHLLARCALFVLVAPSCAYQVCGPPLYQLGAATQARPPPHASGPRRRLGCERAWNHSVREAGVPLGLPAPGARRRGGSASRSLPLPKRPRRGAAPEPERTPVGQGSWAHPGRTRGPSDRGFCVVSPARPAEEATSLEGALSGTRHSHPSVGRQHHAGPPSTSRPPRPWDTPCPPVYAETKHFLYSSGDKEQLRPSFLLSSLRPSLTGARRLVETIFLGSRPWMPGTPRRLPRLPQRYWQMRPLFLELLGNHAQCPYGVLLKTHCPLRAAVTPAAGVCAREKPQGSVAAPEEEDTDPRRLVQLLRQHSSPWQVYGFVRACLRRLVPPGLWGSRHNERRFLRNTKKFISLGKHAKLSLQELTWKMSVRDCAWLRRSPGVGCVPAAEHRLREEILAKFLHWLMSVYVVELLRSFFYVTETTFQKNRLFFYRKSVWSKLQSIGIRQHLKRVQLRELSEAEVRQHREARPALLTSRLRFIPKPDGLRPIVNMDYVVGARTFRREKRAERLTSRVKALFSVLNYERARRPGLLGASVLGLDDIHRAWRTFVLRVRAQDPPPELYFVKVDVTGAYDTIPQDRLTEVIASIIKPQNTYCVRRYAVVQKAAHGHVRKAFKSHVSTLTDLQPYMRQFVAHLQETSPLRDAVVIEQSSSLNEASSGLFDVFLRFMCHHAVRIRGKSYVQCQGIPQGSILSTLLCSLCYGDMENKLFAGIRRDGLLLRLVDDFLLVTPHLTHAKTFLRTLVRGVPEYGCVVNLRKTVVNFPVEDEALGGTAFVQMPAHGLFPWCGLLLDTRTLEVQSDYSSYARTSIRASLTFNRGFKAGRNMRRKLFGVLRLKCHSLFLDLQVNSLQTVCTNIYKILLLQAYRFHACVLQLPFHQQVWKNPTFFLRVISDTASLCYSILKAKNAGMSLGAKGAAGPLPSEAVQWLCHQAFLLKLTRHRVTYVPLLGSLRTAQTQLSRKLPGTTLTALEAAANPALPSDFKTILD

[7] = biological target: T1, Telomerase reverse transcriptase; test: Effect on human TERT expressed in BJ1 cells at 1 uM after 24 hrs by SEAP assay realtive to control; settings: BJ

Compound	growth, % of control at 10 µM (TK-10) [%]	growth, % of control at 10 µM (UO-31) [%]	growth, % of control at 10 µM (M14) [%]	growth, % of control at 10 µM (Malme-3M) [%]	growth, % of control at 10 µM (SK-MEL-5) [%]	growth, % of control at 10 µM (UACC-257) [%]	growth, % of control at 10 µM (UACC-62) [%]	growth, % of control at 10 µM (SF-539) [%]	growth, % of control at 10 µM (SNB-19) [%]	viability at 100 µM [1] [%]	viability at 10 µM [2] [%]	viability at 48 h, 100 µM [3] [%]	viability at 48 h, 10 µM [4] [%]	growth percent at 10 µM (EKVX) [%]	growth percent at 10 µM (HOP-62) [%]	growth percent at 10 µM (HOP-92) [%]	growth percent at 10 µM (NCI-H226) [%]	growth percent at 10 µM (NCI-H23) [%]	growth, % of control at 10 µM (COLO 205) [%]	growth, % of control at 10 µM (Hs-578T) [%]	other results
O=C(CCN1CCCC1)Nc1ccc2c(c1)C(=O)c1cc(NC(=O)CCN3CCCC3)ccc1C2=O	31.2	5.27	53.9	47	56.9	-17.9	42.7	33.8	67	12	54	39	68	58.7	18.8	7.04	41.1	31.5	-29	5.26	growth percent at 10 µM (KM12): 32.5%; growth, % of control at 10 µM (MCF7): 13.3%; growth percent at 10 µM (MDA-MB-435): 68.8%; growth percent at 10 µM (T47D): 59%; growth percent at 10 µM (OVCAR-8): 19.6%; growth percent at 10 µM (K562): 6.4%; growth percent at 10 µM (RPMI-8226): 47.9%; growth percent at 10 µM (786-0): 40.5%; growth percent at 10 µM (A498): -0.91%; growth percent at 10 µM (ACHN): 29.6%; growth percent at 10 µM (HCC 2998): 20%; growth percent at 10 µM (NCI-H460): 25.5%; cell viability at 1 µM [5]: 87%; residual activity [6]: 73%
CN(C)CC(=O)Nc1ccc2c(c1)C(=O)c1cc(NC(=O)CN(C)C)ccc1C2=O	73.5	-82.5	75	96.2	82.6	-1.84	22.3	-3.72	79.6	15	55	39	45	102	29	56.1	89.1	51.8	-73.6	-6.11	growth, % of control at 10 µM (KM12; values are per cent of control): 67%; growth, % of control at 10 µM (MCF7): 7.92%; growth percent at 10 µM (MDA-MB-435): 68.4%; growth percent at 10 µM (T47D): 24.6%; growth percent at 10 µM (OVCAR-8): 32.3%; growth percent at 10 µM (K562): 34.9%; growth percent at 10 µM (RPMI-8226): 35%; growth percent at 10 µM (786-0): 68.6%; growth percent at 10 µM (A498): -6.39%; growth percent at 10 µM (ACHN): 66.4%; growth percent at 10 µM (HCC 2998): -74%; growth percent at 10 µM (NCI-H460): 5.01%; cell viability at 1 µM [5]: 92%; residual activity [7]: 96%; residual activity [6]: 87%
O=C1c2ccc(NC(=O)C3CC3)cc2C(=O)c2cc(NC(=O)C3CC3)ccc21	136	95.5	98.9	91.8	75.7	108	81	93.2	98.8	43	36	47	44	94.3	91.6	86.2	101	95.8	91.9	119	growth percent at 10 µM (KM12): 92.7%; growth, % of control at 10 µM (MCF7): 77.4%; growth percent at 10 µM (MDA-MB-435): 97.3%; growth percent at 10 µM (T47D): 79.8%; growth percent at 10 µM (OVCAR-8): 94.3%; growth percent at 10 µM (K562): 91.6%; growth percent at 10 µM (RPMI-8226): 88.4%; growth percent at 10 µM (786-0): 94.9%; growth percent at 10 µM (A498): 92.3%; growth percent at 10 µM (ACHN): 86.7%; growth percent at 10 µM (HCC 2998): 132%; growth percent at 10 µM (NCI-H460): 89%; cell viability at 1 µM [5]: 46%; residual activity [6]: 80%
